The target of assay [1] is T1, EP2 receptor (Homo sapiens, UniProt P43116). The experiment in a line: cell-based. The assay is classed as cell-based.
For assay [2], the target named is T1, EP2 receptor. As to the kind of experiment: Cell-based TR-FRET cAMP assay in BE. In general terms: TR-FRET usually uses a lanthanide donor and a delayed reading to cut background.
For another assay, the system named is Hs68 cells. The experiment in a line: TR-FRET cAMP assay in normal fibroblast cell line Hs68. The assay is classed as cell-based, human. Conditions: 10 μM agonist, Hs68 fibroblasts.
Assay [3] relates to EP2-deleted SK-N-AS cells. As to the kind of experiment: TR-FRET cAMP assay in EP2 knockout SK-N-AS cell lines. The assay is classed as cell-based, human. Conditions: read-out: PGE2 EC50 for cAMP. Summed up: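 EP2-knockout SK-N-AS lines were made with lentiCRISPRv2 sgRNAs, selected with puromycin (2 µg/mL) and verified by sequencing. […] After lysis with cAMP-d2 and anti-cAMP cryptate and 1 h at RT, TR-FRET was read (ex 340 nm; em 665/590 nm), n = 4. EC50 came from concentration–response curves.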

The EC50 is the concentration needed to bring the measured effect to its halfway point.

Read-outs that look alike come from different tables or passages of the source. Where only a bound is given, the exact number is not on record here.

T1 sequence (P43116 whole entry): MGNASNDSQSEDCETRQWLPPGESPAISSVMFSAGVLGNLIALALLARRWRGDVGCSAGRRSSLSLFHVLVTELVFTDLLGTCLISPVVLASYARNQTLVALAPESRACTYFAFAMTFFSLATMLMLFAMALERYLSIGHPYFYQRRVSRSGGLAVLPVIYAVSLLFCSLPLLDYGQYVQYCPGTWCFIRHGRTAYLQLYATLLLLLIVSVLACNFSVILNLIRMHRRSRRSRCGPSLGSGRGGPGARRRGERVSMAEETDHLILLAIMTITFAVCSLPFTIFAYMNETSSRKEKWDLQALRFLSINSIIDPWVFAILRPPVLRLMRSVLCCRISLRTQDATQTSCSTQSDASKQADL

As to `CCOc1c2c(c(OCC)c3ccccc13)C(=O)N(c1ccc(CC(=O)NS(=O)(=O)c3ccccc3)cc1)C2` [GW627368X], the “IC50, inhibition of PGE2-induced cAMP production” value on EP2 receptor [1] is recorded as “no effect”. As to `CCCC1([C@H](O)C/C=C/[C@H]2[C@H](O)CC(=O)[C@@H]2CCCCCCC(=O)OC)CCC1` [butaprost], the EC50 is 0.17 µM on EP2 receptor [1] (agonist EC50 for cAMP induction, SK-N-AS cells, n = 4) and 0.47 µM at EP2 receptor [2]. With `O=C1CC[C@H](/C=C/[C@@H](O)Cc2ccccc2)N1CCCCCCc1nn[nH]n1` [CAY10598], the cAMP production result in the assay on Hs68 cells is “more cAMP production than EP2 agonist butaprost and PGE2”. `CCCCC[C@H](O)/C=C/[C@H]1[C@H](O)CC(=O)[C@@H]1C/C=C\CCCC(=O)O` [PGE2, Prostaglandin E2]: the EC50 was more than 10 µM in assay [3] (Homo sapiens, SK-N-AS) and more than 10 µM in assay [3] (EP2 KO2 SK-N-AS cell line).

The values above are taken from paper PMC9282716 (Cell reports, 2022).
